# What was measured:
# [1] = biological target: T1, Retinoic acid receptor alpha (Homo sapiens, UniProt P10276); experiment: Binding affinity for retinoic acid receptor alpha (RARalpha), using 9-cis-[3H]-retinoic acid
# T1 sequence (P10276 whole entry): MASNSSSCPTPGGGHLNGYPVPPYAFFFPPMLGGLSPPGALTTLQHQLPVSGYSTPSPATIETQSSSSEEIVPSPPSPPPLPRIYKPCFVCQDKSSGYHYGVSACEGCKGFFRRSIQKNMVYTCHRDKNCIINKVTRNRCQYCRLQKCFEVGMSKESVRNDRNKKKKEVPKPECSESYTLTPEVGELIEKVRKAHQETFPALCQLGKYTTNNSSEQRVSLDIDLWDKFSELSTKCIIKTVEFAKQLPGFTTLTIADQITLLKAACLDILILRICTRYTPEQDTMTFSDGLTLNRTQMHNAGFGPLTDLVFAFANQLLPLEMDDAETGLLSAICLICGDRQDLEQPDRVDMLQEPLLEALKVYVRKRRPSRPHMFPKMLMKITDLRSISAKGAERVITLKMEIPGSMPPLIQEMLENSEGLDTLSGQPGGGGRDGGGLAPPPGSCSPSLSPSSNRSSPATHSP
# Outline: (§1)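 Scintillation proximity binding assay; Ki from competition of 2.5 nM 9-cis-RA at RXRα and RARα, with test compound up to 10 µM.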
# [2] = biological target: T1, Retinoic acid receptor alpha; experiment: Effective concentration for Retinoic acid receptor alpha activity in CV-1 cells; type: functional, cell-based
# Outline: (§2)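 CV-1 monkey kidney cells transiently transfected with a full-length hRXRα expression vector (RXRα) or a GAL4-hRARα vector (RARα), each with an RXRα- or RARα-responsive reporter gene construct. Top concentration 10 µM; EC50 calculated from the reporter response.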
# [3] = biological target: T2, Retinoic acid receptor RXR-alpha (Homo sapiens, UniProt P19793); experiment: Effective concentration for Retinoid X receptor alpha activity in CV-1 cells; type: functional, cell-based; outline: as §2
# T2 sequence (P19793 whole entry): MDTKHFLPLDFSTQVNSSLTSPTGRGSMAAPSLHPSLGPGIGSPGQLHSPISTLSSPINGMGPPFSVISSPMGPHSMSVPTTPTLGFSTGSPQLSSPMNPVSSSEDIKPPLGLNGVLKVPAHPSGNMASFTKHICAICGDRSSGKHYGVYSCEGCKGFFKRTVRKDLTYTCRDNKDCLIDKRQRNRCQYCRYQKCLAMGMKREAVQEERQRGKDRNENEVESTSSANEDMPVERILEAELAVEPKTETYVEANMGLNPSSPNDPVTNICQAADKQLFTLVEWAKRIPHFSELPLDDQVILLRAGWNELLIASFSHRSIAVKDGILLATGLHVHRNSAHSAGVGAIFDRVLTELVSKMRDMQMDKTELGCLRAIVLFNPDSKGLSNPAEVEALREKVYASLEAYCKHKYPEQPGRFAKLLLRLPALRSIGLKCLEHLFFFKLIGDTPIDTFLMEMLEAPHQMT
# [4] = biological target: T2, Retinoic acid receptor RXR-alpha; experiment: Binding affinity for retinoid X receptor alpha (RXRalpha), using 9-cis-[3H]-retinoic acid; outline: as §1
# [5] = biological target: T2, Retinoic acid receptor RXR-alpha; experiment: Effective concentration for Retinoid X receptor alpha activity in CV-1 cells; Partial agonist; type: functional, cell-based; outline: as §2
Ki [1],EC50 [2],EC50 [3],Ki [4],EC50 [5],Structure (SMILES)
> 1000 nM,> 10000 nM,106 nM,158 nM,,Cc1oc(/C=C/C(=O)O)cc1Cc1ccc2c(c1)C(C)(C)CCC2(C)C
> 1000 nM,,70 nM,79 nM,,CN1Cc2oc(/C=C/C(=O)O)cc2C(c2ccc3c(c2)C(C)(C)CCC3(C)C)C1 (centres undefined)
> 1000 nM,> 10000 nM,,100 nM,137 nM,CCCOc1cc2c(cc1C1CCCc3oc(/C=C/C(=O)O)cc31)C(C)(C)CCC2(C)C (centres undefined)
> 1000 nM,> 10000 nM,20 nM,40 nM,,CC1(C)CCC(C)(C)c2cc(C3CCCc4sc(/C=C/C(=O)O)cc43)ccc21 (centres undefined)
> 1000 nM,,> 10000 nM,> 3000 nM,,CC1(C)CCC(C)(C)c2cc(C3CCCc4oc(C(=O)O)cc43)ccc21 (centres undefined)
> 1000 nM,,,138 nM,,CC1(C)CCC(C)(C)c2cc(Cc3coc(/C=C/C(=O)O)c3)ccc21
> 1000 nM,> 10000 nM,4 nM,20 nM,,CC1(C)CCC(C)(C)c2cc(C3CCCc4oc(/C=C5/SC(=O)NC5=O)cc43)ccc21 (centres undefined)
,,,7400 nM,,O=C1NC(=O)/C(=C/c2ccc(-c3cccc(C(F)(F)F)c3)o2)S1

Structure (SMILES),Ki [1],EC50 [2],EC50 [3],Ki [4],EC50 [5]
CC1(C)CCC(C)(C)c2cc(C3CCCc4oc(/C=C/C(=O)O)cc43)ccc21 (stereo in doubt; 60),> 1000 nM,> 790 nM,97 nM,90 nM,

# From ChEMBL document CHEMBL1149144, “Structure-based design of potent retinoid X receptor alpha agonists” (J Med Chem, 2004)
